In paper PMC5788414 (Journal of Medicinal Chemistry, 2017):
Peptide text beside a SMILES is read from it. * marks the point of attachment. Cbz = O=C(OCc1ccccc1)*

Tests used:
BRD2 = BRD2 (Homo sapiens, UniProt P25440); test: Western blotting of BRD2 protein level in RS4; format: cell-based; conditions: RS4;11 cells, 3 h treatment, Western blot
Method in brief: (§1)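 RS4;11 cells (2 × 10⁶/well) were treated with the test compound at the indicated concentrations for 3 h or 24 h. Cells were lysed in RIPA buffer with protease inhibitors. Lysate (20 μg per lane) was separated by SDS–PAGE, blotted onto PVDF, and probed with BRD2, BRD3 and BRD4 antibodies, with GAPDH as the loading control.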

BRD3 = BRD3 (Homo sapiens, UniProt Q15059); test: Western blotting of BRD3 protein level in RS4; format: cell-based; conditions: RS4;11 cells, 3 h treatment, Western blot
BRD3, sequence (Q15059 whole entry): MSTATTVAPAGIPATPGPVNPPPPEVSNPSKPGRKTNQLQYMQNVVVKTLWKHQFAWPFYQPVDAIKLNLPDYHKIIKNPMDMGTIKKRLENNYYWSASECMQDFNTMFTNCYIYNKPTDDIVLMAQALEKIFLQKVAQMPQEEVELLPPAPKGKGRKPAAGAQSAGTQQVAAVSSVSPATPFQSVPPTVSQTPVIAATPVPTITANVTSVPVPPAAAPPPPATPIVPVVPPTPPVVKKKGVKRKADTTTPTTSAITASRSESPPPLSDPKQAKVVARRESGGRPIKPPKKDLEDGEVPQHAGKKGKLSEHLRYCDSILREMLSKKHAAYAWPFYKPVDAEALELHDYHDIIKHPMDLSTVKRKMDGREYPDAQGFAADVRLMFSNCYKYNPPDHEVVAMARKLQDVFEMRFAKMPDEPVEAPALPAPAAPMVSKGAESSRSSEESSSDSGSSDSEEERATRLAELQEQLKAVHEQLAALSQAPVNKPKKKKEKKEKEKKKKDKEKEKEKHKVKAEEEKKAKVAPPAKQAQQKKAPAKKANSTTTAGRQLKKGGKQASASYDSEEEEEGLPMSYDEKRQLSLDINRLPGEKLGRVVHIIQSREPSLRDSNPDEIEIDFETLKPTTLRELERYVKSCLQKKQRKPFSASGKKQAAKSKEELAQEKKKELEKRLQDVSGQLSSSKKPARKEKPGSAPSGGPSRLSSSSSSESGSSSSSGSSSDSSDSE
Method in brief: as §1

BRD4 = BRD4 (Homo sapiens, UniProt O60885); test: Western blotting of BRD4 protein level in RS4; format: cell-based; conditions: RS4;11 cells, 3 h treatment, Western blot
Method in brief: as §1

[1] = system: RS4;11 acute leukemia cell line; test: Cell growth inhibition; format: cell-based, human; conditions: for times less potent than 15 in cell growth inhibition: comparator 15; for times more potent than 9 in cell growth inhibition: comparator 9; for times less potent than 23 in cell growth inhibition: comparator 23
[2] = system: BRD2, BRD3, and BRD4 proteins; test: Western blotting of BET protein levels in RS4; format: cell-based, human; conditions: RS4;11 cells; for Effect of pretreatment on degradation of BRD2, BRD3, and BRD4 induced by 23: 2 h pretreatment, then 3 h treatment with 23 at 1 nM
BRD2, BRD3, and BRD4 = test: FP-based competitive binding assays, BET proteins overall; conditions: binding to BRD2, BRD3, BRD4; comparator 8

BRD2, sequence (P25440 whole entry): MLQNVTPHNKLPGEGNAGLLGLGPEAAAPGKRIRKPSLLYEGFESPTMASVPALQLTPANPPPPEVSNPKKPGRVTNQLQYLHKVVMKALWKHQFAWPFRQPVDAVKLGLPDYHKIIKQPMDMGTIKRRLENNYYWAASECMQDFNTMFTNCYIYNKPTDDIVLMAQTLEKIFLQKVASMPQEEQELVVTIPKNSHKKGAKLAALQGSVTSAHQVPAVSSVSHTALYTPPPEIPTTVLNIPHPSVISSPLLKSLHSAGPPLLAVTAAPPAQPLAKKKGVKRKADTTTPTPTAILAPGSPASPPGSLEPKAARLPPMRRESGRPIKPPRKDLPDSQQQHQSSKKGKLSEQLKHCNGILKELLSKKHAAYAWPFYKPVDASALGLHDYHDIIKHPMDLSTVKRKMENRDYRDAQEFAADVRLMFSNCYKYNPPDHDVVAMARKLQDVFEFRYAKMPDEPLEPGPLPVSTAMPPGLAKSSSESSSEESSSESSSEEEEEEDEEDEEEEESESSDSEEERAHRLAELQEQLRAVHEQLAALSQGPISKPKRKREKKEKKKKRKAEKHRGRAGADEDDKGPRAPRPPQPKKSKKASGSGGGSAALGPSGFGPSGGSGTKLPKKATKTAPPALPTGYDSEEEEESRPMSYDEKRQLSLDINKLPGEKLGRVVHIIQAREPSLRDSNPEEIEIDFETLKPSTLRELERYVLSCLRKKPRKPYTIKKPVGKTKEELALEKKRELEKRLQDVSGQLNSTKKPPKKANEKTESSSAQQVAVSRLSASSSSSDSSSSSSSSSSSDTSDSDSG

Compound: CCn1nc(C2CC2)cc1Nc1nc(C(=O)NCCCCCCc2cccc3c2CN(C2CCC(=O)NC2=O)C3=O)nc2[nH]c3cc(-c4c(C)noc4C)c(OC)cc3c12 (stereo not shown) [Compound 21, 4-((3-Cyclopropyl-1-ethyl-1H-pyrazol-5-yl)amino)-7-(3,5-dimethylisoxazol-4-yl)-N-(6-(2-(2,6-dioxopiperidin-3-yl)-1-oxoisoindolin-4-yl)hexyl)-6-methoxy-9H-pyrimido[4,5-b]indole-2-carboxamide]
- Lowest concentration effective in decreasing the level of BRD2 protein (BRD2): 0.3 nM
- Lowest concentration effective in decreasing the level of BRD3 protein (BRD3): 0.1 nM
- Lowest concentration effective in decreasing the level of BRD4 protein (BRD4): 0.3 nM

Compound: 4-((3-Cyclopropyl-1-ethyl-1H-pyrazol-5-yl)amino)-7-(3,5-dimethylisoxazol-4-yl)-N-(2-((2-(2,6-dioxopiperidin-3-yl)-1,3-dioxoisoindolin-4-yl)amino)ethyl)-6-methoxy-9H-pyrimido[4,5-b]indole-2-carboxamide [Compound 17]
- times less potent than 15 in cell growth inhibition [1]: 10 times

Compound: CCn1nc(C2CC2)cc1Nc1nc(C(=O)NCCCCCCCOc2cccc3c2C(=O)N(C2CCC(=O)NC2=O)C3=O)nc2[nH]c3cc(-c4c(C)noc4C)c(OC)cc3c12 (stereo not shown) [Compound 11, 4-((3-Cyclopropyl-1-ethyl-1H-pyrazol-5-yl)amino)-7-(3,5-dimethylisoxazol-4-yl)-N-(7-((2-(2,6-dioxopiperidin-3-yl)-1,3-dioxoisoindolin-4-yl)oxy)heptyl)-6-methoxy-9H-pyrimido[4,5-b]indole-2-carboxamide]
- times more potent than 9 in cell growth inhibition [1]: 10 times

Compound: CCn1nc(C2CC2)cc1Nc1nc(C(=O)NCCOCCCc2cccc3c2CN(C2CCC(=O)NC2=O)C3=O)nc2[nH]c3cc(-c4c(C)noc4C)c(OC)cc3c12 (stereo not shown) [Compound 22, 4-((3-Cyclopropyl-1-ethyl-1H-pyrazol-5-yl)amino)-7-(3,5-dimethylisoxazol-4-yl)-N-(2-(3-(2-(2,6-dioxopiperidin-3-yl)-1-oxoisoindolin-4-yl)propoxy)ethyl)-6-methoxy-9H-pyrimido[4,5-b]indole-2-carboxamide]
- times less potent than 19 in cell growth inhibition ([1]; comparator 19): 2 times

Compound: CC(C)C[C@@H](C=O)NC(=O)[C@H](CC(C)C)NC(=O)[C@H](CC(C)C)NC(=O)OCc1ccccc1 [MG-132, reference compound] (Cbz-Leu-Leu-Leu-aldehyde)
- Effect of pretreatment on degradation of BRD2, BRD3, and BRD4 induced by 23 [2]: completely block

Compound: CCn1nc(C2CC2)cc1Nc1nc(C(=O)NCCCCCCNc2cccc3c2C(=O)N(C2CCC(=O)NC2=O)C3=O)nc2[nH]c3cc(-c4c(C)noc4C)c(OC)cc3c12 (stereo not shown) [Compound 13, 4-((3-Cyclopropyl-1-ethyl-1H-pyrazol-5-yl)amino)-7-(3,5-dimethylisoxazol-4-yl)-N-(6-((2-(2,6-dioxopiperidin-3-yl)-1,3-dioxoisoindolin-4-yl)amino)hexyl)-6-methoxy-9H-pyrimido[4,5-b]indole-2-carboxamide]
- times less potent than 12 in cell growth inhibition ([1]; comparator 12): 3 times

Compound: CCn1nc(C2CC2)cc1Nc1nc(C(=O)NCCCCCCCNc2cccc3c2C(=O)N(C2CCC(=O)NC2=O)C3=O)nc2[nH]c3cc(-c4c(C)noc4C)c(OC)cc3c12 (stereo not shown) [Compound 12, 4-((3-Cyclopropyl-1-ethyl-1H-pyrazol-5-yl)amino)-7-(3,5-dimethylisoxazol-4-yl)-N-(7-((2-(2,6-dioxopiperidin-3-yl)-1,3-dioxoisoindolin-4-yl)amino)heptyl)-6-methoxy-9H-pyrimido[4,5-b]indole-2-carboxamide]
- times more potent than 10 in cell growth inhibition ([1]; comparator 10): 10 times

Compound: CCn1nc(C2CC2)cc1Nc1nc(C(=O)NCCCCNC(=O)COc2cccc3c2C(=O)N(C2CCC(=O)NC2=O)C3=O)nc2[nH]c3cc(-c4c(C)noc4C)c(OC)cc3c12 (stereo not shown) [Compound 9, 4-((3-Cyclopropyl-1-ethyl-1H-pyrazol-5-yl)amino)-7-(3,5-dimethylisoxazol-4-yl)-N-(4-(2-((2-(2,6-dioxopiperidin-3-yl)-1,3-dioxoisoindolin-4-yl)oxy)acetamido)butyl)-6-methoxy-9H-pyrimido[4,5-b]indole-2-carboxamide]
- times more potent than 8 in cell growth inhibition ([1]; comparator 8): 6 times
- Lowest concentrations effective in decreasing the level of BRD2, BRD3, and BRD4 proteins ([2]; 3 h treatment, Western blot): 3 to 10 nM

Compound: CCn1nc(C2CC2)cc1Nc1nc(C(=O)NCCCCNC(=O)CNc2cccc3c2C(=O)N(C2CCC(=O)NC2=O)C3=O)nc2[nH]c3cc(-c4c(C)noc4C)c(OC)cc3c12 (stereo not shown) [Compound 10, 4-((3-Cyclopropyl-1-ethyl-1H-pyrazol-5-yl)amino)-7-(3,5-dimethylisoxazol-4-yl)-N-(4-(2-((2-(2,6-dioxopiperidin-3-yl)-1,3-dioxoisoindolin-4-yl)amino)acetamido)butyl)-6-methoxy-9H-pyrimido[4,5-b]indole-2-carboxamide]
- times more potent than 9 in cell growth inhibition [1]: 2 times

Compound: CCn1nc(C2CC2)cc1Nc1nc(C(=O)NCCOCCCc2cccc3c2C(=O)N(C2CCC(=O)NC2=O)C3=O)nc2[nH]c3cc(-c4c(C)noc4C)c(OC)cc3c12 (stereo not shown) [Compound 19, 4-((3-Cyclopropyl-1-ethyl-1H-pyrazol-5-yl)amino)-7-(3,5-dimethylisoxazol-4-yl)-N-(2-(3-(2-(2,6-dioxopiperidin-3-yl)-1,3-dioxoisoindolin-4-yl)propoxy)ethyl)-6-methoxy-9H-pyrimido[4,5-b]indole-2-carboxamide]
- times less potent than 18 in cell growth inhibition ([1]; comparator 18): 2 times

Compound: 4-((3-Cyclopropyl-1-ethyl-1H-pyrazol-5-yl)amino)-7-(3,5-dimethylisoxazol-4-yl)-N-(3-((2-(2,6-dioxopiperidin-3-yl)-1,3-dioxoisoindolin-4-yl)amino)propyl)-6-methoxy-9H-pyrimido[4,5-b]indole-2-carboxamide [Compound 16]
- times less potent than 15 in cell growth inhibition [1]: 5 times

Compound: Nc1cccc2c1CN(C1CCC(=O)NC1=O)C2=O (stereo not shown) [lenalidomide, reference compound]
- Effect of pretreatment on degradation of BRD2, BRD3, and BRD4 induced by 23 [2]: effectively blocks

Compound: CCn1nc(C2CC2)cc1Nc1nc(C(=O)NCCCCCc2cccc3c2CN(C2CCC(=O)N(C)C2=O)C3=O)nc2[nH]c3cc(-c4c(C)noc4C)c(OC)cc3c12 (stereo not shown) [Compound 26, 4-((3-Cyclopropyl-1-ethyl-1H-pyrazol-5-yl)amino)-7-(3,5-dimethylisoxazol-4-yl)-6-methoxy-N-(5-(2-(1-methyl-2,6-dioxopiperidin-3-yl)-1-oxoisoindolin-4-yl)pentyl)-9H-pyrimido[4,5-b]indole-2-carboxamide]
- times less potent than 23 in cell growth inhibition [1]: > 600 times
- Effect on the level of BRD2, BRD3, and BRD4 proteins ([2]; 3 h treatment, Western blot): fails to induce degradation

Compound: CCn1nc(C2CC2)cc1Nc1nc(C(=O)NCCCc2cccc3c2CN(C2CCC(=O)NC2=O)C3=O)nc2[nH]c3cc(-c4c(C)noc4C)c(OC)cc3c12 (stereo not shown) [Compound 25, 4-((3-Cyclopropyl-1-ethyl-1H-pyrazol-5-yl)amino)-7-(3,5-dimethylisoxazol-4-yl)-N-(3-(2-(2,6-dioxopiperidin-3-yl)-1-oxoisoindolin-4-yl)propyl)-6-methoxy-9H-pyrimido[4,5-b]indole-2-carboxamide]
- times less potent than 23 in cell growth inhibition [1]: 188 times
- Lowest concentration effective in decreasing the level of BRD2 protein (BRD2): less potent and effective
- Lowest concentration effective in decreasing the level of BRD3 protein (BRD3): 10 nM
- Lowest concentration effective in decreasing the level of BRD4 protein (BRD4): 10 nM

Compound: NS(=O)(=O)OC[C@@H]1C[C@@H](n2ccc3c(N[C@H]4CCc5ccccc54)ncnc32)C[C@@H]1O [MLN4924, reference compound]
- Effect of pretreatment on degradation of BRD2, BRD3, and BRD4 induced by 23 [2]: completely block

Compound: CCn1nc(C2CC2)cc1Nc1nc(C(=O)NCCCCc2cccc3c2CN(C2CCC(=O)NC2=O)C3=O)nc2[nH]c3cc(-c4c(C)noc4C)c(OC)cc3c12 (stereo not shown) [Compound 24, 4-((3-Cyclopropyl-1-ethyl-1H-pyrazol-5-yl)amino)-7-(3,5-dimethylisoxazol-4-yl)-N-(4-(2-(2,6-dioxopiperidin-3-yl)-1-oxoisoindolin-4-yl)butyl)-6-methoxy-9H-pyrimido[4,5-b]indole-2-carboxamide]
- times less potent than 23 in cell growth inhibition [1]: 19 times
- Lowest concentration effective in decreasing the level of BRD2 protein (BRD2): 3 nM
- Lowest concentration effective in decreasing the level of BRD3 protein (BRD3): 1 nM
- Lowest concentration effective in decreasing the level of BRD4 protein (BRD4): 3 nM

Compound: CCn1nc(C2CC2)cc1Nc1nc(C(=O)NCCCCNc2cccc3c2C(=O)N(C2CCC(=O)NC2=O)C3=O)nc2[nH]c3cc(-c4c(C)noc4C)c(OC)cc3c12 (stereo not shown) [Compound 15, 4-((3-Cyclopropyl-1-ethyl-1H-pyrazol-5-yl)amino)-7-(3,5-dimethylisoxazol-4-yl)-N-(4-((2-(2,6-dioxopiperidin-3-yl)-1,3-dioxoisoindolin-4-yl)amino)butyl)-6-methoxy-9H-pyrimido[4,5-b]indole-2-carboxamide]
- times less potent than 14 in cell growth inhibition ([1]; comparator 14): ~3 times

Compound: CNC(=O)c1ncc2c(n1)[nH]c1cc(-c3c(C)noc3C)c(OC)cc12 [Compound 28, 7-(3,5-Dimethylisoxazol-4-yl)-6-methoxy-N-methyl-9H-pyrimido[4,5-b]indole-2-carboxamide]
- times less potent than 8 in binding affinity (BRD2, BRD3, and BRD4): > 100 times
